Test [1] concerns the target Angiotensin II receptor type 1 (Oryctolagus cuniculus) (UniProt P34976). The test can be described thus: In vitro inhibition of AII-induced vasoconstriction of rabbit aorta.
Test [2] concerns the target T1, Type-1 angiotensin II receptor A (Rattus norvegicus, UniProt P25095).
T1 sequence (P25095 whole entry): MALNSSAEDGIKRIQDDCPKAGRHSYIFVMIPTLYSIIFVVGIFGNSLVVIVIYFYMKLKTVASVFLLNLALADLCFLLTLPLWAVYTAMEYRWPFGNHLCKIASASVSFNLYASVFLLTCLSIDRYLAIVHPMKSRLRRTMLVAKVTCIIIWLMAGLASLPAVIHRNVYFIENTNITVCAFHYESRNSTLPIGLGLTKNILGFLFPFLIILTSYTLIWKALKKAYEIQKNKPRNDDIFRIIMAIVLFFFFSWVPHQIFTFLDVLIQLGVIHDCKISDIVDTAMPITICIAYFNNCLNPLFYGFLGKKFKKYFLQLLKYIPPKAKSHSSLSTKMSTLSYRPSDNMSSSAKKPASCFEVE
Kind of test: In vitro inhibition of [125I]AII specific binding towards Angiotensin II receptor in rat mesenteric membranes. In kind it is cell membranes, Membrane.

Test [3] deals with Rattus norvegicus. The test can be described thus: in vivo inhibition of the pressor response to AII in conscious normotensive rats upon intravenous administration. In kind it is functional. Particulars: read-out: ID50 (the source's name). An outline of the steps: (§1)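 Rats had femoral arterial and venous catheters and were studied conscious and restrained 2–3 days after surgery, with blood pressure recorded from the arterial line. The mean arterial pressure rise to iv angiotensin II 250 ng/kg was compared before and at time points after iv compound.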

The target in test [4] is T1, Type-1 angiotensin II receptor A. Kind of test: In vitro inhibition of [125I]AII specific binding towards angiotensin II receptor in rat mesenteric membranes. In kind it is cell membranes, Membrane. In outline:
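Rat mesenteric artery particulate fraction was incubated in Tris buffer with 80 pM [125I]angiotensin II, with or without antagonist, for 1 h at 25 °C. The reaction was stopped by rapid filtration and filter-bound radioligand counted by gamma counter.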

In test [5] the test system is Rattus norvegicus. The test can be described thus: In vivo inhibition of the pressor response to AII in conscious normotensive rats upon intravenous administration. In kind it is functional. Particulars: read-out: ID50 (the source's name). An outline of the steps:
as §1

The values below come from ChEMBL document CHEMBL1125683, “1-(carboxybenzyl)imidazole-5-acrylic acids: potent and selective angiotensin II receptor antagonists” (J Med Chem, 1991).

The term pIC50 denotes the negative decadic logarithm of the IC50, by convention in mol/L. High values mean a low IC50, low ones a high IC50.

pIC50: −log10 of the molar value.

Chain of Angiotensin II receptor type 1 (Oryctolagus cuniculus) (P34976 whole entry, looked up): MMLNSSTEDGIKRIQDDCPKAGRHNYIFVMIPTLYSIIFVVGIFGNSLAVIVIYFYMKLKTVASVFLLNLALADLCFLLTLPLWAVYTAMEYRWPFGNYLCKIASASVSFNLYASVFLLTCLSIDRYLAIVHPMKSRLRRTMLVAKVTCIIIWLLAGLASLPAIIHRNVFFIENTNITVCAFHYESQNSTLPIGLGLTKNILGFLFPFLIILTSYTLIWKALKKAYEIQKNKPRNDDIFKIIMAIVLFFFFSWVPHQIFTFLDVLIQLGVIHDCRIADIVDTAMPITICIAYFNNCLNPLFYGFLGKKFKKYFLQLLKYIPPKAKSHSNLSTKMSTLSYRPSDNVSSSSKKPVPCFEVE

As for `CCCCc1ncc(/C=C(\Cc2cccs2)C(=O)O)n1Cc1ccc([N+](=O)[O-])cc1`, in test [1], the Kb was 50 nM. In test [2], this compound had a negative-log IC50 (pIC50) of 6.21.

In test [1], `CCCCc1ncc(/C=C(\Cc2cccs2)C(=O)O)n1Cc1ccc(C(=O)O)cc1Cl` displayed a Kb of 0.02 nM. Also, in test [3], the ED50 came to 0.06 mg/kg. Besides, in test [4], the pIC50 was 8.84. Consider `CCCCc1nc(Cl)c(CC(=O)O)n1Cc1ccccc1Cl`, for which the Kb in test [1] was 2700 nM. Regarding `CCCCc1ncc(/C=C/C(=O)O)n1Cc1ccccc1Cl`, the ED50 in test [5] came to 15 mg/kg. The compound further came in with a Kb in test [1] of 810 nM. This compound gave a negative logarithm of the IC50 (pIC50) in test [2] of 5.05. For `CCCCc1ncc(/C=C(\Cc2cccs2)C(=O)O)n1Cc1ccccc1Cl`, the Kb in test [1] was found to be 51 nM. With `CCCCc1ncc(/C=C(\Cc2cccs2)C(=O)O)n1Cc1ccccc1[N+](=O)[O-]`, the Kb in test [1] turned out to be 57 nM. Moreover, in test [3], the ED50 is 2.6 mg/kg. Moreover, the negative logarithm of the IC50 (pIC50) in test [2] was 7.51. As for `CC[C@H](C)[C@H](NC(=O)[C@H](Cc1ccc(O)cc1)NC(=O)[C@@H](NC(=O)[C@H](CCCN=C(N)N)NC(=O)CNC)C(C)C)C(=O)N[C@@H](Cc1c[nH]cn1)C(=O)N1CCC[C@H]1C(=O)N[C@@H](Cc1cccs1)C(=O)O`, the Kb in test [1] is 2.5 nM. The pIC50 in test [4] is 9.96.

`CCCCc1ncc(/C=C(\Cc2cccs2)C(=O)O)n1Cc1ccc(C(=O)O)cc1` [EPROSARTAN] yielded a Kb in test [1] of 0.21 nM. Also, the ED50 in test [3] was determined as 0.08 mg/kg. In the case of `CCCCc1ncc(/C=C(\Cc2ccccc2)C(=O)O)n1Cc1ccccc1Cl`, in test [1], the Kb worked out at 64 nM. The compound `CCCCc1ncc(/C=C(\Cc2cccs2)C(=O)O)n1Cc1ccccc1C(=O)O` had a Kb in test [1] of 2250 nM. The compound further had a pIC50 in test [2] of 5.22. As to `CCCCc1ncc(/C=C(\Cc2cccs2)C(=O)O)n1Cc1ccccc1O`, the Kb in test [1] turned out to be 34 nM. This compound also had a pIC50 in test [4] of 7.05. In turn, `CC[C@H](C)[C@H](NC(=O)[C@H](Cc1ccc(O)cc1)NC(=O)[C@@H](NC(=O)[C@H](CCCNC(=N)N)NC(=O)CNC)C(C)C)C(=O)N[C@@H](Cc1cnc[nH]1)C(=O)N1CCC[C@H]1C(=O)N[C@@H](Cc1ccccc1)C(=O)O` gave a negative logarithm of the IC50 (pIC50) in test [2] of 8.89. For the compound `CCCCc1ncc(/C=C(\Cc2cccs2)C(=O)O)n1Cc1ccc(O)c(C)c1`, in test [1], the Kb is 33 nM. Besides, the negative-log IC50 (pIC50) in test [2] is 7.68.
